pEC50: −log10 of the molar value. Active and inactive are the calls of the source. The rule behind the calls is not given here. Bounds are passed on as bounds.

This note sets out measurements from ChEMBL document CHEMBL3826928, “Incorporation of Phosphonate into Benzonaphthyridine Toll-like Receptor 7 Agonists for Adsorption to Aluminum Hydroxide” (J Med Chem, 2016).

Assay [1] addresses T1, Toll-like receptor 8 (Homo sapiens) (UniProt Q9NR97).
T1 sequence (whole entry): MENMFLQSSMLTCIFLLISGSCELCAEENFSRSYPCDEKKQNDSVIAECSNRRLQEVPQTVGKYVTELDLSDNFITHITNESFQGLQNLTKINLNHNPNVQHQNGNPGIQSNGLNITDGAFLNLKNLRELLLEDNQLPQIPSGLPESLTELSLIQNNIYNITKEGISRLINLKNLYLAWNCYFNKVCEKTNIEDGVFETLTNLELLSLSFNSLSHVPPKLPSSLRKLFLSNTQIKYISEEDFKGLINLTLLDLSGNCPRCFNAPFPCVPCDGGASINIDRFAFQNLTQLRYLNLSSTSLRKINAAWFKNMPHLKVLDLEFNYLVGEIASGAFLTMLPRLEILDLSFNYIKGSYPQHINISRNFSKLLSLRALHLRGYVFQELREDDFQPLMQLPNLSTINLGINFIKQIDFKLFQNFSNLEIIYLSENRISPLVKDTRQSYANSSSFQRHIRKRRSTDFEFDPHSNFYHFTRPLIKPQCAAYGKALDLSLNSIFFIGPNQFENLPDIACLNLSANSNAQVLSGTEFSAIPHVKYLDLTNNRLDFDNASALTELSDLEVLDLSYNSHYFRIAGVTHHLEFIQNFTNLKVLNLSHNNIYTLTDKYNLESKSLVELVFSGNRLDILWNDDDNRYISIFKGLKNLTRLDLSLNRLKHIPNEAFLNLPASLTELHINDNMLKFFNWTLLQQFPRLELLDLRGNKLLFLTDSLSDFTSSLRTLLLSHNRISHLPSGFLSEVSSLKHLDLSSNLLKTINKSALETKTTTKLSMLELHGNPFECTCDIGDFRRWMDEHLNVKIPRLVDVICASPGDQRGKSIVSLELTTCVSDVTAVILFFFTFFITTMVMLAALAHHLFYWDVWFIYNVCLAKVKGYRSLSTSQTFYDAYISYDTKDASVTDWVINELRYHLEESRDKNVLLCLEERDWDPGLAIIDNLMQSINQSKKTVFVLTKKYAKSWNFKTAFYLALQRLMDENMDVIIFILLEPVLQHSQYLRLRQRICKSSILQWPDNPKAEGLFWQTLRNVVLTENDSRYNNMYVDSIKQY
Nature of the assay: Agonist activity at human TLR8 expressed in HEK293 cells up to 30 uM incubated for 6 hrs by luciferase reporter gene assay relative to resiquimod. Type of assay: cell-based.

Assay [2] has as its target T2, Toll-like receptor 7 (Mus musculus, UniProt P58681).
T2 sequence (P58681 whole entry): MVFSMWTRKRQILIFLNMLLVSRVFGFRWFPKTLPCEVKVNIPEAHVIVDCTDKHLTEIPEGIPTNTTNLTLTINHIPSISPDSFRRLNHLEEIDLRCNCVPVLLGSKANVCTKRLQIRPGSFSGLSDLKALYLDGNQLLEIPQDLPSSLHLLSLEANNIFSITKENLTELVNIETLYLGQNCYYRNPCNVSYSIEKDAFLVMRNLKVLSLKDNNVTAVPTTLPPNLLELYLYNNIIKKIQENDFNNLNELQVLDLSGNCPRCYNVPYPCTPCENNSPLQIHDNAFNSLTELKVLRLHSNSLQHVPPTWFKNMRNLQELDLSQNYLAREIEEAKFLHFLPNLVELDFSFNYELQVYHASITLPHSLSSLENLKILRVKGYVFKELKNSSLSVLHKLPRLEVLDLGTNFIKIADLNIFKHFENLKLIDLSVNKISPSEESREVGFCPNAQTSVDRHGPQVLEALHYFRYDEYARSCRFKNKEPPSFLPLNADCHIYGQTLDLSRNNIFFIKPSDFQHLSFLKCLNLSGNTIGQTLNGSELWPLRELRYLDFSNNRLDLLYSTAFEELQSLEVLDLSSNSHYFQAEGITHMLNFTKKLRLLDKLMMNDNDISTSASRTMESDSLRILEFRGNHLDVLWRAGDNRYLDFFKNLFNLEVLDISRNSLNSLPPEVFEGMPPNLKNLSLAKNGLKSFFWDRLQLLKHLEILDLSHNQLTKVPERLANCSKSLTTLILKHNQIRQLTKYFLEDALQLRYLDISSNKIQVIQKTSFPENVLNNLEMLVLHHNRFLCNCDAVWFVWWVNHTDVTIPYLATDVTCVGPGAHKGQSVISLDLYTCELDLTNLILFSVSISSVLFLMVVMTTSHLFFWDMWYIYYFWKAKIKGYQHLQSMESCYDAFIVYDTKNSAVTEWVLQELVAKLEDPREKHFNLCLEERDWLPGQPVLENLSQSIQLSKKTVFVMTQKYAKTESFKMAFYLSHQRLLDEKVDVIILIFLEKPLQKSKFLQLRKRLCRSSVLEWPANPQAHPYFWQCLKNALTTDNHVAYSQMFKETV
The assay can be described thus: Agonist activity at TLR7 in Balb/c mouse splenocytes assessed as induction of IL-6 secretion in supernatant after 18 hrs. Type of assay: cell-based. The procedure, abridged: (§1)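 Spleens from female BALB/c mice (6−10 weeks), single-cell suspension, RBC lysis; 5 × 10⁵ splenocytes per well in RPMI 1640 with 10% FCS, 2-ME. Compounds as sodium salts (1 equiv NaOH) from 10 mM water stocks, 3-fold 10-point dilutions from 30 μM.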

For assay [3], the target named is T3, Toll-like receptor 7 (Mus musculus) (UniProt P58681).
T3 sequence (whole entry): T2 sequence (P58681 whole entry)
The assay can be described thus: Agonist activity at TLR7 in Balb/c mouse splenocytes assessed as induction of IL-6 secretion in supernatant after 18 hrs relative to resiquimod. The format is cell-based. In outline: as §1

Assay [4] has as its target T4, Toll-like receptor 7 (Homo sapiens, UniProt Q9NYK1).
T4 sequence (Q9NYK1 whole entry): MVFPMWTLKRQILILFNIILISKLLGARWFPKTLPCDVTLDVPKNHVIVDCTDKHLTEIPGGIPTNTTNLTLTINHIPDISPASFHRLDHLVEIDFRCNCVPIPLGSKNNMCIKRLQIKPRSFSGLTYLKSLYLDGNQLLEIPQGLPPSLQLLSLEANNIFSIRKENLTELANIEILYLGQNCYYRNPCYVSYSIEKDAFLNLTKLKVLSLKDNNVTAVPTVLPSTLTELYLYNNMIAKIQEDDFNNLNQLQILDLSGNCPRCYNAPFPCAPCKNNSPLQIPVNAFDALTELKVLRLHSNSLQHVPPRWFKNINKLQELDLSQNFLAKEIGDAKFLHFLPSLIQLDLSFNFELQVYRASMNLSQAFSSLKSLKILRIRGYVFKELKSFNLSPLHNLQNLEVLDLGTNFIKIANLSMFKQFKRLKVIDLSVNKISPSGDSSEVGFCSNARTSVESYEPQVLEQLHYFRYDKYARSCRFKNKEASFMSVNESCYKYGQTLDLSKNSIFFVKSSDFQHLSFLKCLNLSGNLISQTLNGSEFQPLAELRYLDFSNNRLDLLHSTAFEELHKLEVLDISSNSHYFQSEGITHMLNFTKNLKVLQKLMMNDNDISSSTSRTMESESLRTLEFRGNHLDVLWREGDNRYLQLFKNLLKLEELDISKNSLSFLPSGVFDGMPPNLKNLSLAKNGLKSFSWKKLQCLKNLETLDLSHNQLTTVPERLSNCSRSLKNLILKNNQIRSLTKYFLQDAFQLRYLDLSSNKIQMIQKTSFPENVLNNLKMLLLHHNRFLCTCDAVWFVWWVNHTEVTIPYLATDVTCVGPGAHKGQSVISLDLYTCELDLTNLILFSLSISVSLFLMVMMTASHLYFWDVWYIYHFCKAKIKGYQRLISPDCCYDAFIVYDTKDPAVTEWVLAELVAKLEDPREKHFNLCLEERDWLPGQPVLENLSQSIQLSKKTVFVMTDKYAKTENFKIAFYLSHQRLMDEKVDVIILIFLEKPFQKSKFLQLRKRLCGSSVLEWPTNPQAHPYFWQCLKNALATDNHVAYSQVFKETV
The assay can be described thus: Agonist activity at TLR7 in human PBMC assessed as induction of IL-6 secretion in supernatant after 18 hrs. The following applies: for pEC50: read-out: EC50. The procedure, abridged:
(§2)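 Isolated human PBMCs washed in PBS, resuspended in RPMI1640 with 10% heat-inactivated FBS, pyruvate, HEPES, at 1 × 10⁶ cells/mL. Compounds as in-situ sodium salts from 10 mM aqueous stocks, 3-fold 10-point dilutions from 30 μM.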

Assay [5] has as its target T5, Toll-like receptor 7 (Homo sapiens) (UniProt Q9NYK1).
T5 sequence (whole entry): T4 sequence (Q9NYK1 whole entry)
Nature of the assay: Agonist activity at human TLR7 expressed in HEK293 cells incubated for 6 hrs by luciferase reporter gene assay relative to resiquimod. The format is cell-based. In outline:
(§3)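 HEK293 stably carrying NF-κB-firefly luciferase reporter plus human TLR7 (best resiquimod-responding clone), maintained under puromycin/blasticidin. 25 000 cells per well in DMEM with 3% FCS.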

Assay [6] has as its target T4, Toll-like receptor 7. The assay can be described thus: Agonist activity at human TLR7 expressed in HEK293 cells incubated for 6 hrs by luciferase reporter gene assay. Type of assay: cell-based. The procedure, abridged: as §3
Assay [7] concerns the target T5, Toll-like receptor 7 (Homo sapiens). The assay can be described thus: Agonist activity at TLR7 in human PBMC assessed as induction of IL-6 secretion in supernatant after 18 hrs relative to resiquimod. Type of assay: cell-based. In outline:
as §2

Assay [8] has as its target T3, Toll-like receptor 7 (Mus musculus). Nature of the assay: Agonist activity at TLR7 in Balb/c mouse splenocytes assessed as IL-6 level in supernatant after 18 hrs. The format is cell-based. The procedure, abridged:
as §1

In assay [9] the target is T5, Toll-like receptor 7 (Homo sapiens). The assay can be described thus: Agonist activity at TLR7 in human PBMC assessed as IL-6 level in supernatant after 18 hrs. In outline: as §2

Turning to `Cc1ccc2c(c1)nc(N)c1ncc(CCc3ccc(OCCCC(F)(F)P(=O)(O)O)cc3C)cc12`, in assay [1], the Activity was below 5%. Moreover, the pEC50 was 5.49 on Toll-like receptor 7 [2] and 5.80 at Toll-like receptor 7 [4]. Moreover, the %max in [3] turned out to be 47%.

In the case of `COc1ccc(CCc2cnc3c(N)nc4cc(CCP(=O)(O)O)ccc4c3c2)c(C)c1`, in assay [1], the Activity was below 5%. Besides, the pEC50 on Toll-like receptor 7 [2] is 6.89; at Toll-like receptor 7 [4] it was 6.40. Besides, in assay [3], the %max stood at 124%.

With `Cc1cc(OCCCP(=O)(O)O)ccc1CCc1cnc2c(N)nc3cc(CCC(=O)O)ccc3c2c1`, the Activity in [1] is below 5%. The pEC50 was 6.51 on Toll-like receptor 7 [2] and 6.54 on Toll-like receptor 7 [4]. Also, in assay [3], the %max was found to be 100%.

For `COc1ccc(CCc2cnc3c(N)nc4cc(C(=O)P(=O)(O)O)ccc4c3c2)c(C)c1`, the %max in [5] came out at 112%; in assay [3], 117%. For the same compound, the pEC50 on Toll-like receptor 7 [6] is 5.25; at Toll-like receptor 7 [2], 4.85. In addition, the Activity in assay [1] was below 5%. Moreover, the EC50 entry on Toll-like receptor 7 [4] is recorded as “Not Active”. Also, the “%max” value in [7] was “inactive”.

Regarding `Cc1ccc2c(c1)nc(N)c1ncc(CCc3ccc(OCCOCCOCCP(=O)(O)O)cc3C)cc12`, the %max is 94% in assay [5], 83% in [3] and 55% in assay [7]. Moreover, the pEC50 was 5.51 on Toll-like receptor 7 [6], 5.44 on Toll-like receptor 7 [2] and 5.09 at Toll-like receptor 7 [4]. This compound also came in with an Activity in assay [1] below 5%.

In the case of `CCOCc1nc2c(N)nc3ccccc3c2n1CC(C)(C)O`, the Activity in assay [8] was found to be 600 pg/mL; in [9], 12500 pg/mL.

Take `COc1ccc(CCc2cnc3c(N)nc4cc(/C=C(\F)P(=O)(O)O)ccc4c3c2)c(C)c1`: the Activity in [1] is below 5%. The pEC50 at Toll-like receptor 7 [2] was 6.24; on Toll-like receptor 7 [4], 5.47. For the same compound, the %max in assay [3] is 220%.

In assay [1], `COc1ccc(CCc2cnc3c(N)nc4cc(C(=O)C(F)(F)P(=O)(O)O)ccc4c3c2)c(C)c1` gave an Activity below 5%. Besides, the values for the pEC50 at Toll-like receptor 7 [2] and at Toll-like receptor 7 [4] were 5.47 and 5.11, respectively. For the same compound, in [3], the %max is 100%.

For the compound `COc1ccc(CCc2cnc3c(N)nc4cc(/C=C/P(=O)(O)O)ccc4c3c2)c(C)c1`, the pEC50 on Toll-like receptor 7 [6] was 6.82; on Toll-like receptor 7 [2], 5.60; at Toll-like receptor 7 [4], 5.77. In assay [1], this compound yielded an Activity below 5%. In addition, in assay [3], the %max was 81%.
